From article PMC7330163 (Pharmacology Research & Perspectives, 2020)

How the values were obtained:
[1] = cited from earlier work
[2] = Toxicokinetics of the 4-week toxicity study in dog; assay type: in vivo, Beagle dog; details: for AUC0‐24 h (day 8/28): day 28
Cyp3a1 [3] = experiment: Taqman mRNA upregulation in rat liver, 4-week toxicity study; assay type: in vivo, Sprague-Dawley rat
In short: (§1)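 Livers came from satellite-group rats of both sexes (n = 5–6) in the 4-week study, dosed once daily at 0, 50, 150, 450 or 1500 mg/kg in modified gelatine. Transcripts quantified by comparative Ct, normalised to 18S and to vehicle-treated controls; fold change = 2−ΔΔCT.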

total P450 [4] = experiment: Total P450 concentration in liver microsomes of the 4-week rat toxicity study; assay type: in vivo, Sprague-Dawley rat; details: 4 weeks
In short: (§2)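 Microsomes were made from pooled liver (1.5–2 g per dose group) of 4-week toxicity studies, including vehicle controls. Tissue homogenised in ice-cold 50 mmol/L Tris-HCl pH 7.4 with 250 mmol/L sucrose, spun at 9000 g then 100 000 g (4°C), and the pellet washed in 100 mmol/L pyrophosphate pH 7.25 with 1 mmol/L EDTA. Total P450 by carbon monoxide spectrophotometric assay.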

Cyp3a1 [5] = experiment: Taqman mRNA upregulation in rat liver, 8-day mechanistic follow-up study; assay type: in vivo, Sprague-Dawley rat; details: male rats, 8-day follow-up study, relative to vehicle control
In short: (§3)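 Male Sprague-Dawley rats (n = 4) were given 0, 5, 15 or 50 mg/kg daily for 8 days as a suspension in modified gelatine. Liver transcripts were normalised to 18S and to vehicle-treated rats by the ΔΔCT method; fold = 2−ΔΔCT.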

Cyp2c6 [6] = experiment: Taqman mRNA upregulation in rat liver, 4-week toxicity study; assay type: in vivo, Sprague-Dawley rat; details: 4-week study
In short: as §1

[7] = Single-dose intravenous pharmacokinetics in rat; assay type: in vivo, Sprague-Dawley rat; details: for AUC / Vd / clearance / half-life: Sprague-Dawley, plasma, iv
[8] = Plasma exposure in the 8-day mechanistic follow-up study in male rats; assay type: in vivo, Sprague-Dawley rat; details: for AUC: male, Sprague-Dawley, plasma, oral; for AUC / AUC0‐24 h (day 1) / AUC0‐24 h (day 8/28): rat; for AUC0‐24 h (day 1) / AUC0‐24 h (day 8/28): males, 8-day study
[9] = tested on: hepatic OATP transporters; details: partitions into liver by passive diffusion; cited from earlier work
Cyp2c6 [10] = experiment: Taqman mRNA upregulation in rat liver, 8-day mechanistic follow-up study; assay type: in vivo, Sprague-Dawley rat; details: male rats, 8-day follow-up study, relative to vehicle control
In short: as §3

total P450 [11] = experiment: Total P450 concentration in liver microsomes of the 4-week dog toxicity study; assay type: in vivo, Beagle dog; details: 4 weeks
In short: as §2

Cyp2c11 [12] = experiment: Taqman mRNA upregulation in rat liver, 8-day mechanistic follow-up study; assay type: in vivo, Sprague-Dawley rat; details: male rats, 8-day follow-up study, relative to vehicle control
In short: as §3

[13] = Single-dose oral pharmacokinetics in rat; assay type: in vivo; details: Sprague-Dawley, plasma
Cyp2c11 [14] = experiment: Taqman mRNA upregulation in rat liver, 4-week toxicity study; assay type: in vivo, Sprague-Dawley rat; details: male rats; for Upregulation of Cyp2c11 mRNA: 4-week study, relative to vehicle control
In short: as §1

CYP2C9 = experiment: Induction of P450 mRNA in human hepatocytes; assay type: cell-based; details: up to 10 µmol/L
In short: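 Three human hepatocyte batches were cultured as monolayers and treated for 48–89 h with test compound, diluted 1000-fold from DMSO stock, or vehicle. Medium with fresh drug renewed every 24 h; rifampicin and omeprazole served as positive controls. CYP mRNA then measured.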

SMILES: CCCNS(=O)(=O)Nc1ncnc(OCCOc2ncc(Br)cn2)c1-c1ccc(Br)cc1 [macitentan]
- aqueous solubility [1]: low aqueous solubility
- increase in AUC0‐24h from 50 to 500 mg/kg ([2]; 4-week toxicity study): 5.1 fold
- AUC ([2]; beagle, plasma, oral, 5 mg/kg): 17500 ng·h/mL
- AUC0‐24 h (day 1) ([2]; females, 5 mg/kg daily oral): 11.6 μg/mL"h
- AUC0‐24 h (day 8/28) ([2]; females, 5 mg/kg daily oral): 10.5 μg/mL"h
- AUC0‐24 h (day 1) ([2]; females, 50 mg/kg daily oral): 94.8 μg/mL"h
- AUC0‐24 h (day 8/28) ([2]; females, 50 mg/kg daily oral): 46.5 μg/mL"h
- AUC0‐24 h (day 1) ([2]; females, 500 mg/kg daily oral): 504 μg/mL"h
- AUC0‐24 h (day 8/28) ([2]; females, 500 mg/kg daily oral): 84.4 μg/mL"h
- AUC0‐24 h (day 1) ([2]; males, 5 mg/kg daily oral): 17.5 μg/mL"h
- AUC0‐24 h (day 8/28) ([2]; males, 5 mg/kg daily oral): 14.7 μg/mL"h
- AUC0‐24 h (day 1) ([2]; males, 50 mg/kg daily oral): 134 μg/mL"h
- AUC0‐24 h (day 8/28) ([2]; males, 50 mg/kg daily oral): 39.1 μg/mL"h
- AUC0‐24 h (day 1) ([2]; males, 500 mg/kg daily oral): 692 μg/mL"h
- AUC0‐24 h (day 8/28) ([2]; males, 500 mg/kg daily oral): 44.9 μg/mL"h
- Upregulation of Cyp3a1 mRNA (Cyp3a1 [3]; female rats, 50 mg/kg daily, 4-week study, relative to vehicle control): 12.1 ± 4.4
- Upregulation of Cyp3a1 mRNA (Cyp3a1 [3]; female rats, 150 mg/kg daily, 4-week study, relative to vehicle control): 38.3 ± 10.7
- Upregulation of Cyp3a1 mRNA (Cyp3a1 [3]; female rats, 450 mg/kg daily, 4-week study, relative to vehicle control): 55.3 ± 13.1
- Upregulation of Cyp3a1 mRNA (Cyp3a1 [3]; female rats, 1500 mg/kg daily, 4-week study, relative to vehicle control): 106 ± 34
- Upregulation of Cyp3a1 mRNA (Cyp3a1 [3]; female rats, 1500 mg/kg, 4 weeks, vs control): 106 fold
- Upregulation of Cyp3a1 mRNA (Cyp3a1 [3]; male rats, 50 mg/kg daily, 4-week study, relative to vehicle control = 1.00): 2.17 ± 0.37
- Upregulation of Cyp3a1 mRNA (Cyp3a1 [3]; male rats, 150 mg/kg daily, 4-week study, relative to vehicle control): 3.51 ± 1.36
- Upregulation of Cyp3a1 mRNA (Cyp3a1 [3]; male rats, 450 mg/kg daily, 4-week study, relative to vehicle control): 4.87 ± 0.51
- Upregulation of Cyp3a1 mRNA (Cyp3a1 [3]; male rats, 1500 mg/kg daily, 4-week study, relative to vehicle control): 9.96 ± 4.18
- increase of Cyp3a1 mRNA vs control (Cyp3a1 [3]; male rats, 1500 mg/kg, 4 weeks): about 10 fold
- P450 (total, liver microsomes) (total P450 [4]; female rats, macitentan 50 mg/kg daily): 1.05 nmol/mg
- P450 (total, liver microsomes) (total P450 [4]; female rats, macitentan 150 mg/kg daily): 1.15 nmol/mg
- P450 (total, liver microsomes) (total P450 [4]; female rats, macitentan 450 mg/kg daily): 1.18 nmol/mg
- P450 (total, liver microsomes) (total P450 [4]; female rats, macitentan 1500 mg/kg daily): 0.90 nmol/mg
- P450 (total, liver microsomes) (total P450 [4]; male rats, macitentan 50 mg/kg daily): 1.35 nmol/mg
- P450 (total, liver microsomes) (total P450 [4]; male rats, macitentan 150 mg/kg daily): 1.41 nmol/mg
- P450 (total, liver microsomes) (total P450 [4]; male rats, macitentan 450 mg/kg daily): 1.33 nmol/mg
- P450 (total, liver microsomes) (total P450 [4]; male rats, macitentan 1500 mg/kg daily): 1.45 nmol/mg
- Upregulation of Cyp3a1 mRNA (Cyp3a1 [5]; 5 mg/kg daily): 1.66 ± 0.75
- Upregulation of Cyp3a1 mRNA (Cyp3a1 [5]; 15 mg/kg daily): 2.53 ± 2.02
- Upregulation of Cyp3a1 mRNA (Cyp3a1 [5]; 50 mg/kg daily): 6.04 ± 3.00
- Upregulation of Cyp2c6 mRNA (Cyp2c6 [6]; female rats, 50 mg/kg daily, relative to vehicle control): 2.78 ± 0.95
- Upregulation of Cyp2c6 mRNA (Cyp2c6 [6]; female rats, 150 mg/kg daily, relative to vehicle control): 4.21 ± 0.51
- Upregulation of Cyp2c6 mRNA (Cyp2c6 [6]; female rats, 450 mg/kg daily, relative to vehicle control): 4.35 ± 1.54
- Upregulation of Cyp2c6 mRNA (Cyp2c6 [6]; female rats, 1500 mg/kg daily, relative to vehicle control): 3.29 ± 0.77
- Upregulation of Cyp2c6 mRNA (Cyp2c6 [6]; male rats, 50 mg/kg daily, relative to vehicle control = 1.00): 6.21 ± 1.02
- Upregulation of Cyp2c6 mRNA (Cyp2c6 [6]; male rats, 150 mg/kg daily, relative to vehicle control): 4.36 ± 1.96
- Upregulation of Cyp2c6 mRNA (Cyp2c6 [6]; male rats, 450 mg/kg daily, relative to vehicle control): 9.53 ± 1.26
- Upregulation of Cyp2c6 mRNA (Cyp2c6 [6]; male rats, 1500 mg/kg daily, relative to vehicle control): 9.20 ± 3.29
- T 1/2 ([7]; F, 0.3 mg/kg single iv, geometric mean (range)): 8.9 (6.6‐12) h
- AUC ([7]; female, 0.3 mg/kg): 2990 ng·h/mL
- Vd ([7]; female, 0.3 mg/kg): 1.4 L/kg
- clearance ([7]; female, 0.3 mg/kg): 2 mL/min/kg
- half-life ([7]; female, 0.3 mg/kg): 8.9 h
- AUC ([7]; male, 0.1 mg/kg): 270 ng·h/mL
- Vd ([7]; male, 0.1 mg/kg): 1.6 L/kg
- clearance ([7]; male, 0.1 mg/kg): 6.5 mL/min/kg
- half-life ([7]; male, 0.1 mg/kg): 3.8 h
- AUC ([7]; male, 0.3 mg/kg): 610 ng·h/mL
- Vd ([7]; male, 0.3 mg/kg): 1.2 L/kg
- clearance ([7]; male, 0.3 mg/kg): 8.2 mL/min/kg
- half-life ([7]; male, 0.3 mg/kg): 1.9 h
- CL in female rats as percent of the value in male animals ([7]; single iv): 25%
- change in AUC0‐24h after 8 days treatment ([8]; male rats, 3 mg/kg): No change
- AUC0‐24h (day 1) as percent of the AUC0‐24h (day 1) in the 4‐week study ([8]; male rats, 50 mg/kg, different macitentan batches (particle size)): 13%
- AUC ([8]; 15 mg/kg): 20300 ng·h/mL
- AUC ([8]; 50 mg/kg): 26800 ng·h/mL
- AUC0‐24 h (day 1) ([8]; 3 mg/kg daily oral): 3.09 μg/mL"h
- AUC0‐24 h (day 8/28) ([8]; 3 mg/kg daily oral): 3.05 μg/mL"h
- AUC0‐24 h (day 1) ([8]; 15 mg/kg daily oral): 20.3 μg/mL"h
- AUC0‐24 h (day 8/28) ([8]; 15 mg/kg daily oral): 12.3 μg/mL"h
- AUC0‐24 h (day 1) ([8]; 50 mg/kg daily oral): 26.8 μg/mL"h
- AUC0‐24 h (day 8/28) ([8]; 50 mg/kg daily oral): 16.8 μg/mL"h
- substrate of hepatic OATP transporters [9]: not a substrate of hepatic OATP transporters
- Upregulation of Cyp2c6 mRNA (Cyp2c6 [10]; 5 mg/kg daily): 1.92 ± 0.45
- Upregulation of Cyp2c6 mRNA (Cyp2c6 [10]; 15 mg/kg daily): 1.55 ± 1.21
- Upregulation of Cyp2c6 mRNA (Cyp2c6 [10]; 50 mg/kg daily): 3.08 ± 2.45
- P450 (total, liver microsomes) (total P450 [11]; female dogs, macitentan 5 mg/kg daily): 0.63 nmol/mg
- P450 (total, liver microsomes) (total P450 [11]; female dogs, macitentan 50 mg/kg daily): 0.87 nmol/mg
- P450 (total, liver microsomes) (total P450 [11]; female dogs, macitentan 500 mg/kg daily): 0.84 nmol/mg
- P450 (total, liver microsomes) (total P450 [11]; male dogs, macitentan 5 mg/kg daily): 0.50 nmol/mg
- P450 (total, liver microsomes) (total P450 [11]; male dogs, macitentan 50 mg/kg daily): 0.73 nmol/mg
- P450 (total, liver microsomes) (total P450 [11]; male dogs, macitentan 500 mg/kg daily): 1.00 nmol/mg
- Upregulation of Cyp2c11 mRNA (Cyp2c11 [12]; 5 mg/kg daily): 1.55 ± 0.22
- Upregulation of Cyp2c11 mRNA (Cyp2c11 [12]; 15 mg/kg daily): 1.65 ± 1.35
- Upregulation of Cyp2c11 mRNA (Cyp2c11 [12]; 50 mg/kg daily): 2.50 ± 0.85
- AUC ([13]; female, 3 mg/kg): 18400 ng·h/mL
- Cmax ([13]; female, 3 mg/kg): 850 ng/mL
- Tmax ([13]; female, 3 mg/kg): 8 h
- bioavailability ([13]; female, 3 mg/kg): 62%
- AUC ([13]; male, 3 mg/kg): 3240 ng·h/mL
- Cmax ([13]; male, 3 mg/kg): 380 ng/mL
- Tmax ([13]; male, 3 mg/kg): 6 h
- bioavailability ([13]; male, 3 mg/kg): 53%
- AUC ([13]; male, 30 mg/kg): 97400 ng·h/mL
- Cmax ([13]; male, 30 mg/kg): 7300 ng/mL
- Tmax ([13]; male, 30 mg/kg): 16 h
- increase of Cyp2c11 mRNA levels vs control (Cyp2c11 [14]; 450 mg/kg and 1500 mg/kg, 4 weeks): about 50%
- Upregulation of Cyp2c11 mRNA (Cyp2c11 [14]; 450 mg/kg daily): 1.48 ± 0.48
- Upregulation of Cyp2c11 mRNA (Cyp2c11 [14]; 1500 mg/kg daily): 1.43 ± 0.55
- change in CYP2C9 mRNA expression (CYP2C9): No change
